Measurements from ChEMBL document CHEMBL1121524, “Studies of hypolipidemic agents. 1. Synthesis and hypolipidemic activities of alkoxycinnamic acid derivatives” (1980).

What was measured:
[1] = system: Rattus norvegicus; assay: In vivo hypolipidemic activity, expressed as percent decrease in Triglyceride in rat, at dosage of 100 mg for 7 days.; format: functional
Method in brief: (§1)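 Male Sprague-Dawley rats, 4 weeks old, kept on CE-2 chow for at least 1 week, then grouped (generally five per group). Compound was mixed into CE-2 powder and fed ad libitum for the stated period; controls received plain CE-2 powder. Diet level is given as mg/100 g (mg%), about equal to mg/kg/day. Total serum triglyceride was measured by the Ryan and Rasho method and reported as percent depression versus control group mean. Significance was p < 0.05.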

[2] = organism: Rattus norvegicus; assay: Hypolipidemic activity, expressed as percent decrease in serum cholesterol in rat, at dosage of 100 mg for 7 days by Zak et al method; format: functional
Method in brief: as §1, with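 “cholesterol” for “triglyceride”, “Zak et al.” for “Ryan and Rasho”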

[3] = system: Rattus norvegicus; assay: In vivo hypolipidemic activity, expressed as percent decrease in serum triglyceride in rat, at dosage of 20 mg for 7 days.
[4] = organism: Rattus norvegicus; assay: Hypolipidemic activity expressed as percentage decrease in triglyceride in rat, at dosage of 50 mg for 7 days; format: functional; method in brief: as §1
[5] = system: Rattus norvegicus; assay: In vivo hypolipidemic activity, expressed as percent decrease in serum cholesterol in rat, at dosage of 20 mg for 7 days.; format: functional
Method in brief: as §1, with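 “cholesterol” for “triglyceride”, “Zak et al.” for “Ryan and Rasho”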

[6] = organism: Rattus norvegicus; assay: Tested for the hypolipidemic activity, expressed as percent decrease in serum cholesterol in rat, at dosage of 50 mg for 7 days; format: functional
Method in brief: as §1, with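 “cholesterol” for “triglyceride”, “Zak et al.” for “Ryan and Rasho”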

[7] = organism: Rattus norvegicus; assay: tested for the hypolipidemic activity, expressed as percent decrease in serum cholesterol in rat, at dosage of 10 mg for 7 days by Zak et al method; format: functional
Method in brief: as §1, with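 “cholesterol” for “triglyceride”, “Zak et al.” for “Ryan and Rasho”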

[8] = organism: Rattus norvegicus; assay: tested for the hypolipidemic activity, expressed as percent decrease in Triglyceride in rat, at dosage of 10 mg for 7 days by Ryan and Rasho method; format: functional; method in brief: as §1
[9] = organism: Rattus norvegicus; assay: Tested for the hypolipidemic activity, expressed as percent decrease in Triglyceride in rat, at dosage of 100 mg for 3 days by Ryan and Rasho method; format: functional; method in brief: as §1
[10] = organism: Rattus norvegicus; assay: Tested for the hypolipidemic activity, expressed as percent decrease in serum cholesterol in rat, at dosage of 100 mg for 3 days by Zak et al method; format: functional
Method in brief: as §1, with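 “cholesterol” for “triglyceride”, “Zak et al.” for “Ryan and Rasho”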

[11] = organism: Rattus norvegicus; assay: Tested for the hypolipidemic activity, expressed as percent decrease in serum cholesterol in rat, at dosage of 100 mg for 6 days by Zak et al method; format: functional
Method in brief: as §1, with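 “cholesterol” for “triglyceride”, “Zak et al.” for “Ryan and Rasho”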

[12] = organism: Rattus norvegicus; assay: Tested for the hypolipidemic activity, expressed as percent decrease in Triglyceride in rat, at dosage of 100 mg for 6 days by Ryan and Rasho method; format: functional; method in brief: as §1
[13] = organism: Rattus norvegicus; assay: Tested for the hypolipidemic activity, expressed as percent decrease in Triglyceride in rat, at dosage of 10 mg for 7 days by Ryan and Rasho method; format: functional; method in brief: as §1
[14] = organism: Rattus norvegicus; assay: Tested for the hypolipidemic activity, expressed as percent decrease in serum cholesterol in rat, at dosage of 10 mg for 7 days by Zak et al method; format: functional
Method in brief: as §1, with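 “cholesterol” for “triglyceride”, “Zak et al.” for “Ryan and Rasho”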

[15] = organism: Rattus norvegicus; assay: tested for the hypolipidemic activity, expressed as percent decrease in Triglyceride in rat, at dosage of 50 mg for 3 days by Ryan and Rasho method; format: functional; method in brief: as §1
[16] = organism: Rattus norvegicus; assay: tested for the hypolipidemic activity, expressed as percent decrease in serum cholesterol in rat, at dosage of 50 mg for 3 days by Zak et al method; format: functional
Method in brief: as §1, with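 “cholesterol” for “triglyceride”, “Zak et al.” for “Ryan and Rasho”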

[17] = organism: Rattus norvegicus; assay: Tested for the hypolipidemic activity, expressed as percent decrease in Triglyceride in rat, at dosage of mg for 7 days by Ryan and Rasho method; format: functional; method in brief: as §1

Structure (SMILES)	Decrease [1] [%]	Decrease [2] [%]	Decrease [3] [%]	Decrease [4] [%]	Decrease [5] [%]	Decrease [6] [%]	also measured
CCCCOc1ccc(/C=C/C(=O)OCCBr)cc1	26	9	–	–	–	–	–
C/C(=C\c1ccc(Oc2ccccc2)cc1)C(=O)OCC(O)CO (configuration not stated)	–	–	-1	4	7	14	–
CCCCCCCCCCCCCCCCOc1ccc(/C=C/C(=O)OCCO)cc1	57	24	26	–	18	–	–
C=C(C)C(=O)OCCOC(=O)/C=C/c1ccc(OCCCCCCCCCCCCCCCC)cc1	65	27	38	42	16	13	Decrease [7]: 5%; Decrease [8]: 15%
C/C=C/C(=O)OCCOC(=O)/C=C/c1ccc(OCCCCCCCCCCCCCCCC)cc1	11	3	–	–	–	–	–
CCCCCCCCCCCCCCCCOc1ccc(/C=C/C(=O)OCCCOC(=O)/C=C/c2ccc(OCCCCCCCCCCCCCCCC)cc2)cc1	–	–	–	–	–	–	Decrease [9]: -2%; Decrease [10]: 8%
CCCCCCCCCCCCCCCCOc1ccc(/C=C(\C)C(=O)O)cc1	–	–	1	25	9	17	–
O=C(/C=C/c1ccccc1)OCC(O)CO (configuration not stated)	–	–	–	–	–	–	Decrease [11]: 6%; Decrease [12]: 16%
CCCCCCCCCCCCCCCCOc1ccc(/C=C/C(=O)OCC(O)CO)cc1 (configuration not stated)	62	26	8	17	9	19	Decrease [7]: -4%; Decrease [8]: 11%
O=C(/C=C/c1ccc(Oc2ccccc2)cc1)OCCCCl	–	–	-2	–	17	–	Decrease [11]: 32%; Decrease [12]: 54%; Decrease [13]: 13%; Decrease [14]: 4%
CCCCCCCCCCCCCCCCOc1ccc(/C=C(\C)C(=O)OCCCl)cc1	–	–	5	–	20	–	Decrease [15]: 26%; Decrease [16]: 20%; Decrease [9]: 48%; Decrease [10]: 24%
CCCCCCCCCCCCCCCCOc1ccc(/C=C(\C)C(=O)OCC(O)CO)cc1 (configuration not stated)	–	–	5	28	11	15	Decrease [9]: 68%; Decrease [10]: 32%
CCCCCCCCCCCCOc1ccc(/C=C(\C)C(=O)OCC(O)CO)cc1 (configuration not stated)	–	–	33	53	16	26	Decrease [7]: 9%; Decrease [8]: 10%
CCCCCCCCCCCCOc1ccc(/C=C(\C)C(=O)OCC(COC(=O)/C(C)=C/c2ccc(OCCCCCCCCCCCC)cc2)OC(=O)/C(C)=C/c2ccc(OCCCCCCCCCCCC)cc2)cc1 (configuration not stated)	–	–	–	–	–	2	Decrease [17]: 28%
C=C(C)C(=O)OCCOC(=O)/C=C/c1ccc(Oc2ccccc2)cc1	–	–	–	–	–	–	Decrease [9]: -15%; Decrease [10]: 14%
CCCCOc1ccc(/C=C/C(=O)OCCO)cc1	26	9	–	–	–	–	–
CCCCCCCCCCCCCCCCOc1ccc(/C=C/C(=O)OCCOC(=O)/C=C/c2ccc(OCCCCCCCCCCCCCCCC)cc2)cc1	–	–	–	–	–	–	Decrease [9]: -4%; Decrease [10]: 9%
C=CCOc1ccc(/C=C/C(=O)OCCCl)cc1	26	-9	–	–	–	–	–
CCCCCCCCCCCCCCCCOc1ccc(/C=C(\C)C(=O)OCCS(=O)(=O)[O-])cc1.[Na+]	–	–	–	–	–	–	Decrease [9]: 36%; Decrease [10]: 8%
O=C(/C=C/c1ccc(Oc2ccccc2)cc1)OCCCl	–	–	21	–	18	–	–
CCCCOc1ccc(/C=C/C(=O)OCCN2CCCCC2)cc1.Cl	2	3	–	–	–	–	–
CCCCOc1ccc(/C=C/C(=O)OCCN2CCOCC2)cc1.Cl	–	–	–	–	–	–	Decrease [9]: -32%; Decrease [10]: -9%
O=C(O)/C=C/c1ccc(Oc2ccccc2)cc1	–	–	14	34	14	15	–
CCCCCCCCCCCCCCOc1ccc(/C=C(\C)C(=O)OCC(O)CO)cc1 (stereo in doubt; 97)	52	45	33	43	14	25	–
CCOC(=O)C(C)(C)Oc1ccc(Cl)cc1 [CLOFIBRATE]	41	22	–	35	–	14	–
